# Assay outcomes (PubChem BioAssay)
# D1 mod: allosteric modulators of human D1 dopamine receptor; P21728; HEK293 D1, CRE-luciferase, dopamine EC30 potentiation; actives deviate in either direction; B-score at 10 µM; 5.9% of 58,000 active;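 active means luminescence count or its row- and column-corrected plate score outside the 99.7% band of the plate's sample wells, on either side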
# SF1 activator: SF-1 (human) activation. Q13285. CHO-K1 Gal4-SF-1 LBD luciferase reporter; % increase over DMSO SF-1-specific signal. activation, % at 10 µM. 1.9% of 65,000 active;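 active means activation above the mean activation of all tested compounds plus 3 SD, cut at about 50% in these data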
#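 Assay system: CHO-K1 cells co-transfected with Gal4 DBD–human SF-1 LBD, 5xGal4 luciferase reporter; doses: 10 µM only; incubation: 20 h compound exposure at 37 °C after 1 h cell settling; signal: luciferase light emission; evaluation: percent activation versus DMSO; repeats: one test per compound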
# mHtt clearance: mutant huntingtin protein clearance | 0.42% of 47,000 active | HeLa Exon1htt(103Q)mCFP, aggregate imaging; zero = plate's median compound well | inhibition, % at 1.5 µM;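 active means inhibition of aggregate fluorescence above about 70%, also judged a hit by eye on the cell image, limit read from the data, passing the limit was not always enough; inconclusive means no rule stated for this call; inactive means not judged a hit on image review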;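 further: cells exposed to compound for three days before fixation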
# M1 ag: M1 muscarinic receptor agonism; AID 626; CHO-M1 cells, Fluo-4 calcium fluorescence, agonist mode; active compounds read high; B-score at 10 µM; 3% of 64,000 active;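 active means fluorescence rise, raw or as B-score row- and column-corrected plate score, outside the 99.7% band of its plate's samples, either direction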
# M1 antag: M1 muscarinic receptor (rat) antagonism | P08482 | B-score at 10 µM | 3.4% of 64,000 active | CHO-M1 cells, Fluo-4 calcium, ACh EC80 antagonist mode; active compounds read low | AID 628;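 active means calcium fluorescence response, raw or row-and-column corrected B-score, differing from the plate sample mean either way at a set confidence level, mostly lower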
# Target sequence (P08482 whole entry, looked up): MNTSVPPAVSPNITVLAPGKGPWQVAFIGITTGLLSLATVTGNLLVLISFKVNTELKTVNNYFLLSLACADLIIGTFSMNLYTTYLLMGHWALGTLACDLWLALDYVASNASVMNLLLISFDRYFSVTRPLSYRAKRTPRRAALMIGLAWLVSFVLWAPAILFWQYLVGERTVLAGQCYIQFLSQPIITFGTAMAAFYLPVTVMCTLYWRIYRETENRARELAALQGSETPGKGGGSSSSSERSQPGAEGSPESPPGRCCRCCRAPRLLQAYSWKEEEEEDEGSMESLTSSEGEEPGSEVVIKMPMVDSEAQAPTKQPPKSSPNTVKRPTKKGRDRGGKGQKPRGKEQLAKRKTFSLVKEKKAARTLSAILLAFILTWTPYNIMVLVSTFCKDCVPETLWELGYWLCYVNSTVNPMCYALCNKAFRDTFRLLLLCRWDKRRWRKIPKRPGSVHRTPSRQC
# RORa activator: activators of human nuclear receptor RORA. P35398. CHO-K1 Gal4-RORA LBD luciferase reporter, luminescence; percent increase over mock-subtracted basal signal. activation, % at 10 µM. 1.5% of 65,000 active. AID 560;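 active means activation above the mean of all tested compounds plus 3 SD, cut at about 49% in these data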;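 further: 0% = DMSO-treated RORA cells and 100% = added signal equal to DMSO minus mock-transfected cells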
# The depositor's hits bear a star; ? = inconclusive; . = not tested or not shown. The list is not random: actives were taken first. Their share in the collection is about 11%.
SMILES,D1 mod,SF1 activator,mHtt clearance,M1 ag,M1 antag,RORa activator
O=C(CC(SCc1ccco1)c1ccc(O)cc1)c1cccs1 (centres undefined),.,31,.,0.86,-0.37,87*
Cc1ccccc1CS(=O)(=O)CCC(=O)NCCCN1CCN(c2ccccc2F)CC1,-3.1,-5,-24,0.16,-0.36,20
CCOC(=O)N1CCN(C(=O)CSc2nc3c(cnn3-c3ccc(Cl)cc3)c(=O)[nH]2)CC1,0.66,9,.,1.5,-1.4,10
O=C(Nc1c(F)c(F)c(F)c(F)c1F)C1CCCCC1,-0.6,-2,.,0.03,-0.34,-1
Cc1cc(NC(=O)COC(=O)c2cc(S(=O)(=O)N3CCOCC3)ccc2N2CCCCC2)no1,.,.,-4,.,.,.
O=C(COc1ccc(Cl)cc1Cl)NC1CCSC1=O (centres undefined),-0.0067,58*,.,0.49,0.8,23
N#Cc1c(NC(=O)c2cc(C3CC3)on2)sc2c1CCC2,-0.34,80*,.,-0.18,0.57,26
CC(=O)C1=C(O)C(=O)N(c2nccs2)C1c1ccccc1 (centres undefined),.,.,-55,.,.,.
c1ccc(Sc2nc(N3CCCCC3)nc(N3CCCCC3)n2)nc1,0.35,.,.,0.48,2.1*,.
O=S(=O)(c1ccc(Oc2ccc(Br)cc2)cc1)N1CCOCC1,-0.9,-6,.,-0.1,0.9,-6
O=C(NC(=O)c1cccc(OC(F)(F)C(F)F)c1)OC1CCS(=O)(=O)C1 (centres undefined),-0.65,7,.,22*,-19*,5
COc1ccc(-c2nnc(-c3cc4ccccc4oc3=O)o2)cc1,.,.,-41,.,.,.
CCSc1nc2c(c(=O)[nH]1)C(C(C)C)C(C#N)=C(N)O2 (centres undefined),.,-14,.,-0.52,0.2,3
CCOc1ccc(Nc2c3c(nc4ncnn24)CC(C)CC3)cc1 (centres undefined),0.29,-1,.,1.2,2.4*,-5
Nc1nc(SCc2ccccc2)ns1,1.7,55*,-33,-1.2,-0.22,24
CCCOc1ccc(-c2nnc(-c3ccco3)o2)cc1,-4.7*,-64,.,0.52,-0.11,-46
CC(c1ccco1)N(C(=O)COc1ccc(Cl)cc1Cl)c1ccccn1 (centres undefined),-7.3*,3,-10,1.6,-1.8,3
O=C(Nc1nc2c(s1)CCCC2)C1COc2ccccc2O1 (centres undefined),-6.9*,-27,.,0.53,1,-43
COc1cccc(NC(=O)c2nn(C)cc2Br)c1,.,.,22,.,.,.
CCCCCCCCCCOC(=O)c1csc2nnsc12,.,.,31,.,.,.
O=C(c1cnccn1)N1CCN(C/C=C/c2ccccc2)CC1,.,-8,-1,-0.56,0.16,2
CC1CCN(C(=O)CSc2nnc(Cc3cc(=O)[nH]c(=O)[nH]3)n2-c2ccc(Cl)cc2)CC1,-0.089,12,-46,1.2,-0.17,6
Cc1nnc2sc(-c3cc4ccccc4o3)nn12,1.5,34,.,.,.,57*
COc1cc(OC)cc(C(=O)Nc2ccccc2N2CCOCC2)c1,2.2,-11,.,6.5*,-0.14,8
Cc1cc(C(F)F)n2ncc(C(=O)O)c2n1,.,.,2,.,.,.
SMILES,D1 mod,SF1 activator,mHtt clearance,M1 ag,M1 antag,RORa activator
CCOC(=O)c1oc2ccc(S(=O)(=O)N3CCC(C)CC3)cc2c1C,1.4,8,19,-0.13,-0.57,-1
COc1cccc2cc(-c3cn4cccc(C)c4n3)c(=O)oc12,0.97,53*,-46,-0.054,-0.38,24
O=C1CC(c2ccc(F)cc2)CC(O)=C1C=NCCN1CCN(C(=O)Nc2ccccc2)CC1 (centres undefined),-1.1,4,25,1.7,-0.71,-23
Cc1ccc(-c2noc(C3CCCN(C(=O)c4ccccc4)C3)n2)o1 (centres undefined),0.5,28,-2,0.14,0.23,50*
CCOC(=O)c1[nH]c2ccc(OC)cc2c1NC(C)=O,-0.25,-14,-22,0.75,-0.39,7
CCN(CC)S(=O)(=O)c1cccc(-c2nc3n(n2)Cc2ccccc2-3)c1,0.92,61*,12,1.7,0.71,46
CCOn1c(=O)c(C)[n+]([O-])c2ccccc21,.,.,-82,.,.,.
c1ccc(CNc2nc3ccccc3[nH]2)cc1,-2.2,0,.,-0.24,1.2,-14
O=C(c1ccc(Br)o1)N1CCN=C1SCc1cccnc1,1,-7,-1,-0.15,0.0055,-13
Cc1cccc(-c2c3c(=O)n(C)c(=O)n(C)c3c3c(C)cc(C)nn23)c1,3.6*,3,.,0.18,0.53,3
O=C(Nc1ccc2c(c1)OCO2)N1CCN(S(=O)(=O)c2ccc(Cl)cc2)CC1,0.078,18,77*,0.95,-0.15,20
c1ccn2c(SCc3cn4ccsc4n3)nnc2c1,-2,71*,57,-0.11,-0.025,61*
COc1ccc2oc(=O)c(-c3nnc(NCc4ccco4)s3)cc2c1,0.49,81*,58,-1.4,-0.047,80*
CCOC(=O)c1c(N)sc(C(O)(C(F)(F)F)C(F)(F)F)c1-c1ccccc1,.,.,15,.,.,.
O=C(O)CCC(=O)N1CCc2cc(S(=O)(=O)N3CCC(Cc4ccccc4)CC3)ccc21,.,8,-23,-0.4,0.99,2
O=C1CC(N2CCN(c3nc4ccccc4s3)CC2)C(=O)N1Cc1cccs1 (centres undefined),-0.51,12,14,-1.3,-0.92,-4
O=C(CCNS(=O)(=O)c1cccs1)N1CCCCCC1,0.52,60*,-36,-0.44,0.91,32
Cc1ccc2c(CC(=O)NCc3ccco3)coc2c1C,0.42,23,.,1.4,-0.64,52*
CCN1C(=O)c2cccc3c(NC(=O)c4ccc(S(=O)(=O)N5CCOCC5)cc4)ccc1c23,-0.84,-16,72*,-0.66,-0.75,-5
O=C(Nc1ccon1)c1cc2c(s1)CCCCCC2,-0.83,82*,?,-0.46,0.33,45
O=C(c1ccccc1[N+](=O)[O-])N1CCC(Cc2ccccc2)CC1,.,.,-6,.,.,.
CS(=O)(=O)N(CC(=O)N1CCCC1)c1ccc(OCc2ccccc2)cc1,-0.21,-3,78*,-1.2,-0.51,8
Nc1cc(N)nc(SCc2cccnc2)n1,.,-2,.,-0.89,-0.68,3
COc1ccc(NC(=O)CSc2nnc(C3CC3)n2-c2ccccc2)cc1,.,.,24,.,.,.
COc1ccc(-c2cc(C(F)(F)F)n3nc(C(=O)N4CCCC4)cc3n2)cc1,0.6,3,.,-0.72,1.8*,-3
SMILES,D1 mod,SF1 activator,mHtt clearance,M1 ag,M1 antag,RORa activator
Cc1nc2sc(C(c3ccccc3)N3CCN(c4ccccc4F)CC3)c(O)n2n1 (centres undefined),-0.66,3,.,0.58,-2,10
CCCN1C2CCCC1CC(NC(=O)c1ccc(F)cc1)C2 (centres undefined),-2.2*,2,44,0.28,-0.6,-2
CSc1nc(Oc2ccc(=O)[nH]n2)nc(N(C)C)n1,.,-2,.,-0.84,0.54,-9
COc1ccccc1CCNC(=O)c1ccoc1C,0.7,22,.,0.0055,0.47,-22
O=C(CSc1nnnn1-c1cccc2c1CCCC2)N1CCOCC1,.,-5,12,-0.11,2.7*,-13
COc1cccc(/C(O)=C2/C(=O)C(=O)N(CCN3CCOCC3)C2c2cccs2)c1 (centres undefined),0.51,-4,.,0.28,1,-6
CCCCN(C)CCCNC(=O)CS(=O)Cc1nc(-c2ccc(OC)c(OC)c2)oc1C (centres undefined),0.32,-2,20,0.87,-0.15,-19
Fc1ccccc1CSc1nc2ncccc2[nH]1,-0.54,51*,.,-1.4,-0.094,34
Cc1n[nH]c(C)c1S(=O)(=O)Nc1ccc2c(c1)OCCO2,-4.2*,1,5,0.34,2.3*,-14
CCOc1ccc(-n2cc(C(=O)Nc3cccc(C)n3)c3cc(OC)c(OC)cc3c2=O)cc1,-0.91,14,.,7.6*,-0.059,-4
CC(=O)N=C(N)Sc1nc2ccccc2[nH]1,.,98*,-4,0.26,0.67,31
Cc1ccccc1OCc1nnc(SCC(=O)Nc2ccc(N3CCOCC3)c(Cl)c2)n1C,.,.,13,.,.,.
